Results published in paper PMC9444296 (Investigative Radiology, 2022).

Key:
[1] = Plasma protein binding, dog plasma; assay type: in vitro ADME; details: 37°C, 3 min, 10 kDa ultrafiltration, Gd by ICP-OES, n = 4
Outline: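 Test compound at 50, 80 or 110 μM was incubated with human, dog or rat plasma (alongside HSA 40 mg/mL and PBS) at 37°C for 3 min. Mixtures were kept overnight and centrifuged to remove insolubles. Gd was measured by ICP-OES, and the binding ratio was taken as bound over total concentration.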

[2] = Metabolic pathway study in human liver microsomes; assay type: in vitro ADME; details: 1 μM, 2 hours
[3] = Metabolic stability in cynomolgus monkey hepatocytes; assay type: in vitro ADME; details: 2 hours of incubation, LC-MS/MS
[4] = Metabolic stability in human hepatocytes; assay type: in vitro ADME; details: 2 hours of incubation, LC-MS/MS
CYP2C8 = CYP2C8 (Homo sapiens, UniProt P10632); assay: CYP2C8 inhibition in human liver microsomes; assay type: in vitro ADME; details: highest test concentration (100 μM)
Sequence of CYP2C8 (P10632 whole entry): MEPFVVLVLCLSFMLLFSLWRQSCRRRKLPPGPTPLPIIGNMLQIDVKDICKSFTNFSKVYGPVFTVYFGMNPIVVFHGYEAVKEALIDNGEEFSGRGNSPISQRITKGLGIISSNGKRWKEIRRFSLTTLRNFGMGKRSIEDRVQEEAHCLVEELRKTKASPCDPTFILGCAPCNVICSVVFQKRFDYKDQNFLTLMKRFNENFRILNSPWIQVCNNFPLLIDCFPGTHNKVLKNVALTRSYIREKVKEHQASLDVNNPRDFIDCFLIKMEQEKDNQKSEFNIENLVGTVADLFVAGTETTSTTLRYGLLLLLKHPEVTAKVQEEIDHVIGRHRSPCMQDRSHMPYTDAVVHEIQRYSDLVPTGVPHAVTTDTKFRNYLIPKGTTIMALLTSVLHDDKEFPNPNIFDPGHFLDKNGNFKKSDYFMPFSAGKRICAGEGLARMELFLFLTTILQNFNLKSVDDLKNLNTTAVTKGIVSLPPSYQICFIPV

[5] = Gd remaining in rat tissues after toxicity study; assay type: in vivo; details: for Measured Concentration of Gd, Mean: day 29, ICP-MS
Outline: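 Femur, abdominal skin, liver, brain, quadriceps, lung, heart, kidney, spleen, colon and jejunum were collected, and residual Gd was measured by ICP-MS.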

bone marrow of ICR mice = assay: Micronucleus assay in ICR mice; assay type: in vivo, mouse; details: ICR mice, 1.39, 0.70, and 0.35 mmol/kg/d for 2 days
Outline: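 Male ICR mice, 32 in total, were dosed once daily for 2 days: vehicle, 500 or 1000 mg/kg/d (6 per group) or 2000 mg/kg/d (8 mice). Cyclophosphamide monohydrate served as positive control. Bone marrow was collected about 22.5 h after the final dose and scored for micronuclei and for polychromatic to total erythrocytes.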

OATP1B1 = OATP1B1 (Homo sapiens, UniProt Q9Y6L6); assay: OATP1B1 inhibition, HEK293 cells; assay type: in vitro ADME; details: 1, 5, 10, 50, and 100 μM
Sequence of OATP1B1 (Q9Y6L6 whole entry): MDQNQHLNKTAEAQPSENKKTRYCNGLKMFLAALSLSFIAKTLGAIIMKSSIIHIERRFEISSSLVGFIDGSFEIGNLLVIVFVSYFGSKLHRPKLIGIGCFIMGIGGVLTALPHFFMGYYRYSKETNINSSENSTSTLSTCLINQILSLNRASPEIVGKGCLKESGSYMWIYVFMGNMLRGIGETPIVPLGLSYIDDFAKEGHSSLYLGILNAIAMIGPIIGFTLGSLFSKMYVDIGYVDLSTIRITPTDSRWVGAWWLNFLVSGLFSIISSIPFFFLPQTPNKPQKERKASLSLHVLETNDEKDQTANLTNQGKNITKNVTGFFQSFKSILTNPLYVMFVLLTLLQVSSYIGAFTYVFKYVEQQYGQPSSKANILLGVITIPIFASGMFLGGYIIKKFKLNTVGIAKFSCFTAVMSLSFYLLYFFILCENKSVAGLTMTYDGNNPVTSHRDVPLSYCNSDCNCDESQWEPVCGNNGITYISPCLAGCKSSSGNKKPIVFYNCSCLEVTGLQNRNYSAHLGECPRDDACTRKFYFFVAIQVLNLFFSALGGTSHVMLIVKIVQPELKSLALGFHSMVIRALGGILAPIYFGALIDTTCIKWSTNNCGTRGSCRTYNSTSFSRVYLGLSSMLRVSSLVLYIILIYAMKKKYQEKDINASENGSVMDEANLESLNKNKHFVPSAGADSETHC

OCT2 = OCT2 (Homo sapiens, UniProt O15244); assay: OCT2 inhibition, HEK293 cells; assay type: in vitro ADME; details: 1, 5, 10, 50, and 100 μM
Sequence of OCT2 (O15244 whole entry): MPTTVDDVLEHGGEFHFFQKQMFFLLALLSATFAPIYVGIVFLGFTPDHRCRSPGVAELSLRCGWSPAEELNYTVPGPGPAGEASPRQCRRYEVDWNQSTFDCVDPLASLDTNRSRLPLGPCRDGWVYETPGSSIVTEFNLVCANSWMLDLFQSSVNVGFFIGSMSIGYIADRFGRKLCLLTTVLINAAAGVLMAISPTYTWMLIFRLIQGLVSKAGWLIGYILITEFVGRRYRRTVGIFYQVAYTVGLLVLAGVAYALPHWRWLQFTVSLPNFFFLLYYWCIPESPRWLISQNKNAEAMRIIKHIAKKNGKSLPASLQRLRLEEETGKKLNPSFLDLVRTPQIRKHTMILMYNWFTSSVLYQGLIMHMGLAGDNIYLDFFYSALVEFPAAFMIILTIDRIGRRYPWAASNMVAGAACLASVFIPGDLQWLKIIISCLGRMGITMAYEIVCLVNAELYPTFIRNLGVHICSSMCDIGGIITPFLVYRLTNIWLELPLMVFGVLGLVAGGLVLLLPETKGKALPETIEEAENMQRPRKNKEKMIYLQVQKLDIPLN

[6] = rats, single dose 1.39 mmol/kg, day 15, ICP-MS

Question: What does the source list for ZD2-N3-Gd(HP-DO3A) [MT218]?
Answer: binding ratio to plasma proteins ([1]; 50 μM): 29.10%; binding ratio to plasma proteins ([1]; 80 μM): 26.91%; binding ratio to plasma proteins ([1]; 110 μM): 48.44%; MT218 remaining ([2]; CYP1A2 group): 105%; MT218 remaining ([2]; CYP2B6 group): 117%; MT218 remaining ([2]; CYP2C8 group): 101%; MT218 remaining ([2]; CYP2C9 group): 98.8%; MT218 remaining ([2]; CYP2C19 group): 105%; MT218 remaining ([2]; CYP2D6 group): 109%; MT218 remaining ([2]; CYP3A4 group): 99.1%; remaining MT218 [3]: 82.9%; remaining MT218 [4]: 61.1%; relative CYP2C8 activity, of the negative controls (CYP2C8): 52.5%; Measured Concentration of Gd, Mean ([5]; Female rat, Bone, 0.15 mmol/kg/d daily IV 2 weeks): 0.19 μg/g Tissue; Measured Concentration of Gd, Mean ([5]; Female rat, Bone, 0.46 mmol/kg/d daily IV 2 weeks): 1.13 μg/g Tissue; Measured Concentration of Gd, Mean ([5]; Female rat, Bone, 1.39 mmol/kg/d daily IV 2 weeks): 4.90 μg/g Tissue; Measured Concentration of Gd, Mean ([5]; Female rat, Brain, 0.15 mmol/kg/d daily IV 2 weeks): BQL; Measured Concentration of Gd, Mean ([5]; Female rat, Brain, 0.46 mmol/kg/d daily IV 2 weeks): 0.03 μg/g Tissue; Measured Concentration of Gd, Mean ([5]; Female rat, Brain, 1.39 mmol/kg/d daily IV 2 weeks): 0.40 μg/g Tissue; Measured Concentration of Gd, Mean ([5]; Female rat, Colon, 0.15 mmol/kg/d daily IV 2 weeks): 0.15 μg/g Tissue; Measured Concentration of Gd, Mean ([5]; Female rat, Colon, 0.46 mmol/kg/d daily IV 2 weeks): 1.02 μg/g Tissue; Measured Concentration of Gd, Mean ([5]; Female rat, Colon, 1.39 mmol/kg/d daily IV 2 weeks): 3.44 μg/g Tissue; Measured Concentration of Gd, Mean ([5]; Female rat, Heart, 0.15 mmol/kg/d daily IV 2 weeks): BQL; Measured Concentration of Gd, Mean ([5]; Female rat, Heart, 0.46 mmol/kg/d daily IV 2 weeks): 3.17 μg/g Tissue; Measured Concentration of Gd, Mean ([5]; Female rat, Heart, 1.39 mmol/kg/d daily IV 2 weeks): 1.85 μg/g Tissue; Measured Concentration of Gd, Mean ([5]; Female rat, Jejunum, 0.15 mmol/kg/d daily IV 2 weeks): 0.23 μg/g Tissue; Measured Concentration of Gd, Mean ([5]; Female rat, Jejunum, 0.46 mmol/kg/d daily IV 2 weeks): 0.73 μg/g Tissue; Measured Concentration of Gd, Mean ([5]; Female rat, Jejunum, 1.39 mmol/kg/d daily IV 2 weeks): 3.26 μg/g Tissue; Measured Concentration of Gd, Mean ([5]; Female rat, Kidney, 0.15 mmol/kg/d daily IV 2 weeks): 26.46 μg/g Tissue; Measured Concentration of Gd, Mean ([5]; Female rat, Kidney, 0.46 mmol/kg/d daily IV 2 weeks): 100.81 μg/g Tissue; Measured Concentration of Gd, Mean ([5]; Female rat, Kidney, 1.39 mmol/kg/d daily IV 2 weeks): 346.00 μg/g Tissue; Measured Concentration of Gd, Mean ([5]; Female rat, Liver, 0.15 mmol/kg/d daily IV 2 weeks): 0.31 μg/g Tissue; Measured Concentration of Gd, Mean ([5]; Female rat, Liver, 0.46 mmol/kg/d daily IV 2 weeks): 1.03 μg/g Tissue; Measured Concentration of Gd, Mean ([5]; Female rat, Liver, 1.39 mmol/kg/d daily IV 2 weeks): 4.11 μg/g Tissue; Measured Concentration of Gd, Mean ([5]; Female rat, Lung, 0.15 mmol/kg/d daily IV 2 weeks): 0.20 μg/g Tissue; Measured Concentration of Gd, Mean ([5]; Female rat, Lung, 0.46 mmol/kg/d daily IV 2 weeks): 1.27 μg/g Tissue; Measured Concentration of Gd, Mean ([5]; Female rat, Lung, 1.39 mmol/kg/d daily IV 2 weeks): 3.86 μg/g Tissue; Measured Concentration of Gd, Mean ([5]; Female rat, Muscle, 0.15 mmol/kg/d daily IV 2 weeks): 0.03 μg/g Tissue; Measured Concentration of Gd, Mean ([5]; Female rat, Muscle, 0.46 mmol/kg/d daily IV 2 weeks): 0.21 μg/g Tissue; Measured Concentration of Gd, Mean ([5]; Female rat, Muscle, 1.39 mmol/kg/d daily IV 2 weeks): 1.27 μg/g Tissue; Measured Concentration of Gd, Mean ([5]; Female rat, Skin, 0.15 mmol/kg/d daily IV 2 weeks): 0.14 μg/g Tissue; Measured Concentration of Gd, Mean ([5]; Female rat, Skin, 0.46 mmol/kg/d daily IV 2 weeks): 1.26 μg/g Tissue; Measured Concentration of Gd, Mean ([5]; Female rat, Skin, 1.39 mmol/kg/d daily IV 2 weeks): 4.56 μg/g Tissue; Measured Concentration of Gd, Mean ([5]; Female rat, Spleen, 0.15 mmol/kg/d daily IV 2 weeks): 0.32 μg/g Tissue; Measured Concentration of Gd, Mean ([5]; Female rat, Spleen, 0.46 mmol/kg/d daily IV 2 weeks): 1.41 μg/g Tissue; Measured Concentration of Gd, Mean ([5]; Female rat, Spleen, 1.39 mmol/kg/d daily IV 2 weeks): 4.69 μg/g Tissue; Measured Concentration of Gd, Mean ([5]; Male rat, Bone, 0.15 mmol/kg/d daily IV 2 weeks): 0.28 μg/g Tissue; Measured Concentration of Gd, Mean ([5]; Male rat, Bone, 0.46 mmol/kg/d daily IV 2 weeks): 0.70 μg/g Tissue; Measured Concentration of Gd, Mean ([5]; Male rat, Bone, 1.39 mmol/kg/d daily IV 2 weeks): 5.85 μg/g Tissue; Measured Concentration of Gd, Mean ([5]; Male rat, Brain, 0.15 mmol/kg/d daily IV 2 weeks): BQL; Measured Concentration of Gd, Mean ([5]; Male rat, Brain, 0.46 mmol/kg/d daily IV 2 weeks): 0.07 μg/g Tissue; Measured Concentration of Gd, Mean ([5]; Male rat, Colon, 0.15 mmol/kg/d daily IV 2 weeks): 0.18 μg/g Tissue; Measured Concentration of Gd, Mean ([5]; Male rat, Colon, 0.46 mmol/kg/d daily IV 2 weeks): 0.79 μg/g Tissue; Measured Concentration of Gd, Mean ([5]; Male rat, Colon, 1.39 mmol/kg/d daily IV 2 weeks): 3.92 μg/g Tissue; Measured Concentration of Gd, Mean ([5]; Male rat, Heart, 0.15 mmol/kg/d daily IV 2 weeks): 0.14 μg/g Tissue; Measured Concentration of Gd, Mean ([5]; Male rat, Heart, 0.46 mmol/kg/d daily IV 2 weeks): 1.72 μg/g Tissue; Measured Concentration of Gd, Mean ([5]; Male rat, Heart, 1.39 mmol/kg/d daily IV 2 weeks): 2.56 μg/g Tissue; Measured Concentration of Gd, Mean ([5]; Male rat, Jejunum, 0.15 mmol/kg/d daily IV 2 weeks): 0.17 μg/g Tissue; Measured Concentration of Gd, Mean ([5]; Male rat, Jejunum, 0.46 mmol/kg/d daily IV 2 weeks): 0.73 μg/g Tissue; Measured Concentration of Gd, Mean ([5]; Male rat, Jejunum, 1.39 mmol/kg/d daily IV 2 weeks): 3.72 μg/g Tissue; Measured Concentration of Gd, Mean ([5]; Male rat, Kidney, 0.15 mmol/kg/d daily IV 2 weeks): 15.15 μg/g Tissue; Measured Concentration of Gd, Mean ([5]; Male rat, Kidney, 0.46 mmol/kg/d daily IV 2 weeks): 70.70 μg/g Tissue; Measured Concentration of Gd, Mean ([5]; Male rat, Kidney, 1.39 mmol/kg/d daily IV 2 weeks): 519.85 μg/g Tissue; Measured Concentration of Gd, Mean ([5]; Male rat, Liver, 0.15 mmol/kg/d daily IV 2 weeks): 0.22 μg/g Tissue; Measured Concentration of Gd, Mean ([5]; Male rat, Liver, 0.46 mmol/kg/d daily IV 2 weeks): 1.96 μg/g Tissue; Measured Concentration of Gd, Mean ([5]; Male rat, Liver, 1.39 mmol/kg/d daily IV 2 weeks): 4.85 μg/g Tissue; Measured Concentration of Gd, Mean ([5]; Male rat, Lung, 0.15 mmol/kg/d daily IV 2 weeks): BQL; Measured Concentration of Gd, Mean ([5]; Male rat, Lung, 0.46 mmol/kg/d daily IV 2 weeks): 1.33 μg/g Tissue; Measured Concentration of Gd, Mean ([5]; Male rat, Lung, 1.39 mmol/kg/d daily IV 2 weeks): 4.83 μg/g Tissue; Measured Concentration of Gd, Mean ([5]; Male rat, Muscle, 0.15 mmol/kg/d daily IV 2 weeks): BQL; Measured Concentration of Gd, Mean ([5]; Male rat, Muscle, 0.46 mmol/kg/d daily IV 2 weeks): 0.22 μg/g Tissue; Measured Concentration of Gd, Mean ([5]; Male rat, Muscle, 1.39 mmol/kg/d daily IV 2 weeks): 1.15 μg/g Tissue; Measured Concentration of Gd, Mean ([5]; Male rat, Skin, 0.15 mmol/kg/d daily IV 2 weeks): 0.13 μg/g Tissue; Measured Concentration of Gd, Mean ([5]; Male rat, Skin, 0.46 mmol/kg/d daily IV 2 weeks): 0.95 μg/g Tissue; Measured Concentration of Gd, Mean ([5]; Male rat, Skin, 1.39 mmol/kg/d daily IV 2 weeks): 2.31 μg/g Tissue; Measured Concentration of Gd, Mean ([5]; Male rat, Spleen, 0.15 mmol/kg/d daily IV 2 weeks): 0.37 μg/g Tissue; Measured Concentration of Gd, Mean ([5]; Male rat, Spleen, 0.46 mmol/kg/d daily IV 2 weeks): 1.12 μg/g Tissue; Measured Concentration of Gd, Mean ([5]; Male rat, Spleen, 1.39 mmol/kg/d daily IV 2 weeks): 6.04 μg/g Tissue; Gd concentration in other tissues relative to the kidney concentration [5, 6]: < 1/20; Gd in the brain and muscles [5, 6]: not detected; incidence of micronuclei vs vehicle control (bone marrow of ICR mice): no significant increase; ratio of polychromatic erythrocytes to total erythrocytes (bone marrow of ICR mice): no significant decrease; inhibition of OATP1B1 transporter activity (OATP1B1): no inhibition potential; inhibition of OCT2 transporter activity (OCT2): no inhibition potential
